Only a selection was taken, and hits are over-represented in it overall.
DYRK1A inh: inhibitors of rat Dyrk1A kinase. ADP-Glo luminescence, NFATc1 peptide. inhibition, % at 12.5 µM. Q63470. AID 504441. actives 0.43% (n = 310,000); in the data active = inhibition above about 50%;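 also: plate controls were vehicle with enzyme for no effect and no enzyme for full effect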
GSK3A inh: human GSK-3 alpha kinase inhibition; P49840; ADP-Glo luminescence, 60 min; actives 0.1% (n = 320,000); inhibition, % at 10 µM;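 active = more than half of replicates show inhibition above 20%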;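 also: GST-tagged GSK-3 alpha with peptide substrate and 25 µM ATP; 0% = DMSO neutral wells and 100% = GW8510 positive control wells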
Target sequence (P49840 whole entry, looked up): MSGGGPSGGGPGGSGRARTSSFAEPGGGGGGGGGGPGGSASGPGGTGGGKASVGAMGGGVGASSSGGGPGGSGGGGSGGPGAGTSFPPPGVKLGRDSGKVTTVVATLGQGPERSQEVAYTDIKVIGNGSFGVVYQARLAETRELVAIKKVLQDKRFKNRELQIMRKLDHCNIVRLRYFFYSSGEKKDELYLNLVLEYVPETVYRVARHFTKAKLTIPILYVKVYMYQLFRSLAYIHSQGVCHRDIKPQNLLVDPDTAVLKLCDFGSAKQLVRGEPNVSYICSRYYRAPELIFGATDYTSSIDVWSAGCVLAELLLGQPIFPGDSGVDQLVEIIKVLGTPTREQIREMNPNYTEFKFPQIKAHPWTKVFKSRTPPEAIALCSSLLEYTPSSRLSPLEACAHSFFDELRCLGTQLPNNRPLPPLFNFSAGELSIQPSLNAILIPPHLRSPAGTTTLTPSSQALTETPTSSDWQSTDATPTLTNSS
GSK3B inh: blocks human GSK3beta kinase activity. GST-GSK3beta kinase, ADP-Glo luminescence, 60 min; active compounds read low. activity score (negative = inhibition), % at 10 µM. actives 0.038% (n = 300,000). P49841;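 active = more than half of replicate wells score below -50%, meaning over 50% inhibition versus plate controls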;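 also: 0% = median DMSO wells and -100% = median GW8510 positive control wells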
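Test system: GST-fused GSK3beta enzyme, cell-free | Quantity: 1.6 ng GST-GSK3beta enzyme per well | Reagent: 25 µM ATP with peptide substrate | Schedule: 60 min enzyme reaction, room temperature | Signal: Luminescent ADP-Glo measurement of ADP formed | Read-out basis: Score relative to plate controls | Control set: DMSO and 20 µM GW8510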
CDK5 p35 inh: CDK5/p35 (human) kinase inhibition. Recombinant CDK5/p35, ADP-Glo luminescence, 60 min. inhibition, % at 10 µM. actives 0.01% (n = 330,000);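 active = highest replicate inhibition of at least 50% and at least 75% of replicates reaching 50%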;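 also: plate controls were DMSO neutral control for no effect and GW8510 at 10 µM for full effect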
STK33 inh: human STK33 kinase inhibition. AID 2661. purified STK33, MBP phosphorylation, ADP-Glo luminescence. inhibition, % at 10 µM. Q9BYT3. actives 0.073% (n = 320,000);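 active = inhibition at or above 25%, using the most active replicate where run in duplicate; inactive = inhibition below 25%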
Dyrk1A artifact: ADP-Glo luciferase interference, Dyrk1A counter-screen | AC50, µM (highest dose often 12 µM), without a hit: top-dose activity change, negative = inhibition | ADP-Glo luciferase artifact assay, no Dyrk1A, luminescence | 1,300 tested, under 10 active | shares compounds with DYRK1A inh | AID 588348;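 active = fitted half-maximal dose AC50 no more than ten times the top valid tested dose, with luminescence dropping as dose rises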
* marks the source's active call; other numbers are inactive results; nt = no result shown.

SMILES	DYRK1A inh	GSK3A inh	GSK3B inh	CDK5 p35 inh	STK33 inh	Dyrk1A artifact
COc1ccc2[nH]c3c(c2c1)CCNC3=O	65*	2	12	3	-1	10%
O=C1CCCC2=C1Sc1ccccc1N2	57*	26	-23	-5	6	8%
COc1ccccc1C(=O)Nc1cc(Cl)ccc1O	4	0	2	1	0	nt
O=[N+]([O-])c1ccccc1S(=O)(=O)NC1CC2CCC1C2 (stereo not drawn)	0	-3	3	0	-2	nt
COc1ccccc1C(=O)Nc1nc(-c2ccc3c(c2)OCCO3)cs1	24	-1	0	0	-1	nt
COc1ccc2c(c1)-c1nc(NC(=O)c3ccco3)sc1CC2	35	-1	2	-1	1	nt
COc1ccc(C(=O)c2sc(Nc3ccccc3)nc2C)cc1	4	4	0	-1	2	nt
COc1cc(OC)cc(C(=O)N2CCN(c3ccccn3)CC2)c1	-2	-1	-1	2	-3	nt
O=C1NCCc2c1[nH]c1ccccc21	23	5	-1	0	3	nt
COCCNc1nc(N)c([N+](=O)[O-])c(Nc2ccc(F)cc2)n1	-3	4	-1	1	-1	nt
Oc1ccc2nnc3c(Br)cnn3c2c1	77*	21	-7	-1	11	10%
NC(=O)N/N=C1\c2ccccc2-c2c(C(N)=O)cccc21	51*	5	2	0	8	10%
CCN(CC)c1ccc(/C=C2\C(=O)c3ccc(C(=O)O)cc3C2=O)cc1	61*	23	nt	6	61*	5%
COc1ccc(/C=C(/C(=O)c2cccs2)N2C=CC=CC2=C(C#N)C#N)cc1	64*	nt	3	0	nt	8%
CC(C)n1c(NCCc2ccccc2)nc2c1c(=O)n(C)c(=O)n2C	-1	4	5	1	1	nt
CCC(C)N=Cc1c(Nc2ccccc2)nc2c(C)cccn2c1=O (stereo not drawn)	-5	0	0	-1	1	nt
O=c1c2[nH]c3ccccc3c2ncn1CCN1CCNCC1	7	-2	5	-2	-2	nt
Cc1nnc(SCCn2c(N3CCC(Cc4ccccc4)CC3)nc3c2c(=O)[nH]c(=O)n3C)s1	nt	0	1	nt	-2	nt
Cc1cc(C)cc(OCC(=O)OCC(=O)NCc2ccco2)c1	-5	0	-1	1	-1	nt
c1cnc2ccc(-c3ccc4ncccc4c3)cc2c1	87*	-1	1	3	12	9%
CCN(CC)c1ccc(/C=N\NC(=O)c2cccc3cc[nH]c23)cc1	nt	-2	-6	0	1	nt
CCOC(=O)C1CCCN(c2c(N3CCN(C4CCCCC4)CC3)c(=O)c2=O)C1 (stereo not drawn)	60*	-2	1	0	-1	6%
CNc1nc(N)c([N+](=O)[O-])c(NCC2CCCO2)n1 (stereo not drawn)	nt	47	-27	1	4	nt
c1ccc2nc(-c3nc4ccccc4o3)ccc2c1	10	3	-7	8	2	nt
Cc1sc(NC(=O)c2ccco2)nc1-c1ccccc1	52*	-3	4	1	3	10%
SMILES	DYRK1A inh	GSK3A inh	GSK3B inh	CDK5 p35 inh	STK33 inh	Dyrk1A artifact
COC(=O)c1nccc2c1[nH]c1ccccc12	66*	3	-2	2	5	9%
O=C(O)c1ccc(-n2cc(-c3cc4ccccc4oc3=O)[nH]c2=S)cc1	67*	nt	nt	6	nt	9%
Cc1ccc2c(CN3CCCCC3C)cc(=O)oc2c1C (stereo not drawn)	36	nt	-3	-1	nt	nt
COc1cccc(Cn2nnc(C(=O)NCCc3ccc(Cl)cc3)c2N)c1	56*	-1	4	0	-4	9%
COc1ccc(CN2CCSCC2)c(OC)c1C	4	-3	-1	0	-1	nt
COc1ccc(-c2nc(N)ncc2-c2ccccc2OC)c(O)c1	51*	12	1	-3	4	7%
Clc1cccc(-c2csc(Nc3cccnc3)n2)c1	-4	0	0	1	-1	nt
COc1ccc(NC(=S)N(CCc2c(C)[nH]c3ccccc23)Cc2cccnc2)cc1	60*	0	3	2	0	9%
C/C(=C/c1oc2ccc(O)cc2c1[N+](=O)[O-])N(C)C	52*	-1	-3	1	0	7%
C(=N\NC1=Nc2cccc3cccc1c23)/c1ccccn1	53*	nt	2	1	nt	9%
O=C1c2ccccc2N2C(=O)c3ccccc3[C@H]2N1c1ccccc1	1	4	-1	1	0	nt
COc1ccc(CNC(=O)C(OC(=O)c2ccco2)c2ccccc2)cc1 (stereo not drawn)	-6	1	2	-5	0	nt
CCOc1cc(-c2nc3ccccc3s2)ccc1O	58*	-1	4	1	0	8%
N#CC(C#N)=C1c2cc(S(N)(=O)=O)ccc2-c2ccc(S(N)(=O)=O)cc21	10	nt	nt	-1	nt	nt
COc1cc(/C=N/n2c(-c3ccccc3)n[nH]c2=S)cc(OC)c1O	-10	-1	1	2	1	nt
O=C1NC(=O)/C(=C/c2ccc(-c3cc(C(=O)O)ccc3Cl)o2)S1	61*	28	2	-2	13	10%
O=C(Nc1cccc(Cl)c1)N(CCN1CCOCC1)Cc1cccc(Cl)c1	-7	-2	1	-2	-1	nt
CCc1ccc(NC(=O)CCn2c(=O)c3cccn3c3ccccc32)cc1	2	-2	-6	-1	-2	nt
COCCN=C1N[C@@H](c2cccc(C(F)(F)F)c2)C(C(=O)OC)=C(C)N1Cc1ccccc1	57*	5	-2	-1	0	8%
COc1cc(/C=C/C(=O)OCC(=O)c2ccc[nH]2)cc(OC)c1OC	-4	-1	nt	1	-1	nt
COc1ccc2cc3cc(C(=O)NCCCN4CCC(C)CC4)oc3nc2c1	53*	8	nt	1	-1	7%
CCN1CCN(CCCNC(=O)c2cc3cc4ccc(OC)cc4nc3o2)CC1	88*	4	-9	-2	0	7%
CCOC(=O)c1cc2c(=O)n3ccccc3nc2n(Cc2ccco2)c1=NC(=O)c1ccccc1OC	0	-2	8	2	2	nt
c1ccc2sc(NN=C3CCCCCC3)nc2c1	62*	4	1	0	9	9%
CCCN(CCC)CCNC(=O)c1cc2c(=O)n(C)c3ccccc3c2n1C	70*	3	1	2	2	10%
Cc1ccc(NC(=O)c2ccc(S(=O)(=O)NCC3CCCO3)cc2)cc1 (stereo not drawn)	2	5	1	-1	-1	nt

From PubChem
